Values joined by “and” are separate entries in the source; they are usually repeats but may differ in a detail not shown here. Identical values can stand only once. Hit rate of the full screen: of about 260,000 compounds, about 960 (0.37%) were called active. The entries come from a sample that favours actives as a whole. A number with no mark means an inactive call.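 How the source made its calls: active means mean E-selectin-positive cell signal at least 10% of the positive control, reached in at least 60% of replicates, without over 20% cell loss; inconclusive means no rule given, readout overlaps actives, possibly toxicity-flagged; inactive means the rest, including those meeting only one limit.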

Chain of E-selectin (Homo sapiens) (P16581 whole entry, looked up): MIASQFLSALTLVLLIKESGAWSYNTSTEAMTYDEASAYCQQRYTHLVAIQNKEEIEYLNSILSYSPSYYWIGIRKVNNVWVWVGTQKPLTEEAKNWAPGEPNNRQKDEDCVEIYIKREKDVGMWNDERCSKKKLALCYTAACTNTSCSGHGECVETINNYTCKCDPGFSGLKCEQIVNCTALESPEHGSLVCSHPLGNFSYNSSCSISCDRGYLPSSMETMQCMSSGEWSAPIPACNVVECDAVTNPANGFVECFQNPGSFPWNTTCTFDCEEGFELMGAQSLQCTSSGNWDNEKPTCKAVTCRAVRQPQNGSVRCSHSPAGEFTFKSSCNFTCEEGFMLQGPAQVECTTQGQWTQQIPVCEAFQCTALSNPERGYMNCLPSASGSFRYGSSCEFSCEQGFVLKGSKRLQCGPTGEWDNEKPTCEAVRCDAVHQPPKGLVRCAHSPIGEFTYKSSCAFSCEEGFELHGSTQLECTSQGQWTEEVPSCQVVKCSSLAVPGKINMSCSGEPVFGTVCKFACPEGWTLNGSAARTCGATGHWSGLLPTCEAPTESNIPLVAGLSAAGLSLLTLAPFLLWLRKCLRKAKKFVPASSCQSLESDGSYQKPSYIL

The experiment addresses E-selectin (Homo sapiens) (UniProt P16581). Put plainly: E-selectin induction in HUVECs, primary screen, imaging, HUVEC, immunofluorescence imaging, single point (AID 686992).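 Further: signal is the percent of cells scored E-selectin positive by PE staining.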 Particulars: at 7.58 µM, stronger effect = higher value, normalized: neutral wells 0, TNF-alpha wells 100. A digest of the protocol:
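Test system: HUVEC; input: 3,000 HUVEC/well; measured by: immunofluorescence imaging; read-out: % PE-positive cells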
Regarding `COc1ccc2sc(-c3ccc(N(C)C)cc3)c(-c3ccc4cc[nH]c4c3)c2c1`, the activation is 0.675%.

Regarding `C[C@H](CO)N1C[C@H](C)[C@@H](CN(C)S(=O)(=O)c2ccc(F)cc2)Oc2c(NC(=O)Nc3ccccc3)cccc2C1=O`, the activation is 0.238% and 0.231%.

`O=C(NC(=S)Nc1ncccn1)c1ccccc1Br`: the activation is -0.09%.

On to `N#C[C@@H]1[C@@H](c2ccc(-c3ccccc3F)cc2)[C@@H](CO)N1C(=O)c1ccccn1`, for which the activation is 0.692%.

In the case of `Cc1ccc(C(=O)NCC(=O)NCc2cc(=O)n(C)c(=O)n2C)cc1`, the activation was 0.0495%.

`CCCCCCCNC(=O)C1(CC2CC(c3cccc(Br)c3)=NO2)CCN(C(=O)c2cc(OCC)c(OCC)c(OCC)c2)CC1` (stereo not drawn): the activation is 0.076%.

Regarding `COc1ccc(OC)c(C(O)c2ncc(-c3cccc(C(F)(F)F)c3)[nH]2)c1` (stereo not drawn), the activation is -0.085%.

With `COC(=O)C[C@@H]1CC[C@@H]2[C@@H](COc3ccc(NC(=O)C4CCOCC4)cc3C(=O)N2C)O1`, the activation is 0.061%.

Take `COC(=O)C[C@H]1CC[C@@H](NC(=O)c2ccccc2)[C@@H](CO)O1`: the activation is -0.322%.

Regarding `COC(=O)[C@@H]1[C@@H](CO)[C@@H]2Cn3c(ccc(-c4ccc(OC)cc4)c3=O)[C@@H]2N1C`, the activation is 0.459%.

For `COc1ccc(C(C)(O)c2nc(-c3cc(F)cc(F)c3)cs2)cc1` (stereo not drawn), the activation is 0.357%.

As for `CCOC(=O)C1CSCCS(=O)(=O)N1Cc1ccc(Cl)cc1` (stereo not drawn), the activation was 0.0275%.

For `Cc1[nH]nc2c1C(c1ccc(Br)cc1)NC2=O` (stereo not drawn), the activation was -0.228%.

In the case of `Cc1cc2nc(-c3ccc(F)cc3)c(Cc3ccsc3)n2c(C)c1Br`, the activation is 0.0835%.

Regarding `CCOC(=O)[C@]12CCC=C1N(Cc1ccco1)C(=O)[C@H](CC(=O)NCc1cccc(C(F)(F)F)c1)C2`, the activation is -0.145%.

As to `O=C(N[C@H]1C=C[C@@H](CC(=O)N2CCc3ccccc3C2)O[C@@H]1CO)C1CCOCC1`, the activation was -0.136%.

As for `NC(=S)NN=Cc1ccc(OC(=O)COc2cc(Cl)c(Cl)cc2Cl)cn1`, the activation is 0.0825%.

On to `C[C@@H]1CN([C@@H](C)CO)C(=O)c2cc(Br)cnc2O[C@@H]1CN(C)C(=O)C1CCCCC1`, for which the activation was -0.284% and 0.234%.

As to `C[C@H]1CN([C@@H](C)CO)C(=O)Cc2cc(NS(C)(=O)=O)ccc2O[C@@H]1CN(C)S(=O)(=O)c1cccs1`, the activation is -0.124%.

Regarding `COC(=O)c1ccc2nc(-c3ccc(Cl)cc3)c(Cc3cccc(F)c3)n2c1`, the activation is -0.152%.

With `C[C@H]1CN([C@@H](C)CO)C(=O)Cc2cc(NC(=O)Cc3cn(C)c4ccccc34)ccc2O[C@@H]1CN(C)Cc1ccccc1`, the activation is 0.509%.

Consider `COc1cccc(-c2nc3nc(C)cc(C)n3c2NC2CCCCC2)c1`, for which the activation is -0.154%.

In the case of `Cc1c(C(=O)Nc2cccc(-c3nnc4n3CCCCC4)c2)oc2ccccc12`, the activation was -1.41%.

Regarding `Cc1cnc(CN(C)C(=O)CC2C(=O)NCCN2Cc2cccc(F)c2F)[nH]1` (stereo not drawn), the activation was -0.473%.

Consider `O=C(c1ccccc1)N1C[C@@H]2[C@H](c3ccccc31)[C@@H](CO)N2Cc1cc(F)ccc1F`, for which the activation was 0.162%.

For the compound `COc1ccc(Sc2ccc(NC(=O)c3cccc(Cl)c3)cc2C#N)cc1`, the activation was 2.08%.

For `Cc1ccc(CC2(C)C(=O)Nc3ccc(OC(F)(F)F)cc32)cc1` (stereo not drawn), the activation was -0.201%.

As for `COc1ccc(N2CCN(C(=O)c3ccccc3NC(=O)C3=C(C)OCCS3)CC2)cc1`, the activation was 54.3% (active).

Consider `COc1ccc2c(c1)c(=Cc1ccc(N(C)C)cc1)c1cc(-c3ccccc3)[n+](C)n12`, for which the activation was 197% (active).

For the compound `CCNS(=O)(=O)c1ccc(CCC(=O)N2CCN(c3ccc(OC)cc3)CC2)cc1`, the activation was 31.3% (active).

On to `C[C@H]1CN([C@@H](C)CO)C(=O)Cc2cc(NC(=O)Cn3cnnn3)ccc2O[C@H]1CN(C)Cc1ccc(C(=O)O)cc1`, for which the activation is -4.49%.

For the compound `CCNC(=O)CC1C(=O)N(c2ccc(OC)cc2)C(=O)N1CCOC` (stereo not drawn), the activation was 35.7% (active).

As to `CCC(C)CN1C(=O)CSCC1(C)C(=O)NCc1ccccc1` (stereo not drawn), the activation was 0.0415%.

For `CC1COc2ccccc2N1S(=O)(=O)c1ccccc1` (stereo not drawn), the activation was 0.485%.

With `COC(=O)C[C@H]1CC[C@H]2[C@H](COc3ccc(NC(=O)C4CC4)cc3C(=O)N2C)O1`, the activation is -0.049%.

On to `Cc1cc2ccccc2n1CCNC(=O)COc1ccc2ccccc2c1`, for which the activation was 51.8% (active).

`COc1ccc2c3c(n(C)c2c1)[C@@H](CO)N(Cc1ccccc1OC)CC31CN(CC2CCOCC2)C1`: the activation was -0.609%.

For `C[C@H]1CN([C@@H](C)CO)C(=O)c2cccc(NS(=O)(=O)c3cn(C)cn3)c2O[C@@H]1CN(C)C(=O)Nc1ccc(F)cc1`, the activation was 46.9% (active).

With `O=C(c1ccc(F)cc1)N1CC(=O)N2[C@@H](CO)[C@@H](c3ccc(C#Cc4ccc(F)cc4)cc3)[C@@H]2C1`, the activation is -0.811%.

As for `CC[C@@H](C)[C@H](NC(=O)CCc1c(C)c2cc3c4c(oc3c(C)c2oc1=O)CCCC4)C(=O)O`, the activation was -0.004%.

`C[C@H](CO)N1C[C@H](C)[C@@H](CN(C)C(=O)NC2CCCCC2)Oc2c(NC(=O)Nc3ccc(F)cc3)cccc2C1=O`: the activation was 42.3% (active).

For the compound `C[C@H]1CN([C@@H](C)CO)C(=O)c2cccc(NS(=O)(=O)c3cn(C)cn3)c2O[C@H]1CN(C)C(=O)Nc1ccc2c(c1)OCO2`, the activation was -9.5%.

Take `O=S(=O)(NCCCN1CCOCC1)c1ccc(F)c(Cl)c1`: the activation is 82.5% (active).

Regarding `CN1C(=O)c2cc(NC(=O)C3CCCC3)ccc2OC[C@H]2O[C@H](CC(=O)NCc3ccccc3F)CC[C@H]21`, the activation is 0.0215%.

Consider `COc1ccc(CN(C)C[C@H]2Oc3c(NC(=O)c4cnccn4)cccc3C(=O)N([C@H](C)CO)C[C@@H]2C)cc1`, for which the activation was 39% (active).

Take `C[C@@H]1CN([C@H](C)CO)C(=O)c2cc(Br)cnc2O[C@@H]1CN(C)C(=O)C1CC1`: the activation is 118% (active).

Turning to `O=C(Cc1ccc(-n2c(=O)c3sccc3n(Cc3ccc(F)cc3)c2=O)cc1)NCc1ccco1`, the activation is 159% (active).

Turning to `CN1C(=O)C(Br)(Br)CC1c1cccnc1` (stereo not drawn), the activation was 0.457%.

Turning to `Cc1ccc(C(=O)N2CCCc3ccccc32)c(Cl)c1`, the activation was -0.261%.

`CCN(CC)c1ccc(NC(=O)CN2CCN(c3ccccn3)CC2)cc1`: the activation was 0.001%.

For the compound `C[C@@H]1CN([C@H](C)CO)C(=O)c2c(c3ccccc3n2C)-c2ccccc2CO[C@@H]1CN(C)Cc1ccc(F)cc1`, the activation is -0.183%.

Regarding `O=C(c1ccccn1)N1CC2(C1)[C@@H](c1ccccc1)[C@@H](CO)N2C(=O)C1CCCCC1`, the activation was 1.98%.

Consider `Cc1ccc(Nc2nnc(SC(C)C(=O)NC3CC3)s2)cc1` (stereo not drawn), for which the activation is -0.687%.

As for `CCNS(=O)(=O)c1ccc(CCC(=O)N2CCN(c3cc(Cl)ccc3C)CC2)cc1`, the activation is -0.168%.

With `COc1ccc(NC(=O)N(C)C[C@@H]2Oc3c(NS(=O)(=O)c4cn(C)cn4)cccc3C(=O)N([C@H](C)CO)C[C@@H]2C)cc1`, the activation is -11.1%.

Regarding `O=C(c1ccco1)N1CCN(C(=S)Nc2cc(F)cc(F)c2)CC1`, the activation was -1.13%.

`Cc1nc(-c2ccc(F)cc2)c(CC(=O)N2CCN(S(=O)(=O)c3ccc(F)cc3)CC2)s1`: the activation is -0.541%.

`Cc1ccc(CSc2nc3[nH]ncc3c(=O)[nH]2)cc1`: the activation is 92.1% (active).

Regarding `CC1CC(=O)Nc2ccccc2N1C(=O)COc1ccc2cc(Br)ccc2c1` (stereo not drawn), the activation was 0.0775%.

Turning to `COc1ccc(S(=O)(=O)N(C)C[C@@H]2Oc3ccc(NC(=O)Nc4c(C)noc4C)cc3C(=O)N([C@H](C)CO)C[C@@H]2C)cc1`, the activation was -0.053%.

On to `Cc1coc2cc3oc(=O)c(CCC(=O)O)c(C)c3cc12`, for which the activation was 0.29%.

For the compound `C[C@@H]1CN([C@@H](C)CO)C(=O)Cc2cc(NC(=O)Nc3ccc(C(F)(F)F)cc3)ccc2O[C@H]1CN(C)C(=O)Nc1ccc(F)cc1`, the activation is -0.224%.

With `CCCCSCCCNC(=O)C1CCC(CNS(=O)(=O)c2ccc(NC(C)=O)cc2)CC1` (stereo not drawn), the activation was 58.2% (active).

For the compound `Cc1nc(CN(C)C(=O)CC2C(=O)NCCN2Cc2ccc(F)cc2)cs1` (stereo not drawn), the activation was -0.598%.

Take `O=C(NCCN1CCOCC1)c1ccc2c(c1)N(Cc1cccc(Cl)c1)C(=O)c1ccccc1S2(=O)=O`: the activation was 0.148%.

For the compound `Cc1ccccc1NC(=O)c1cc(S(=O)(=O)Nc2cccc(C(=O)O)c2)ccc1Cl`, the activation was 65.6% (active).

As for `O=C(COC(=O)CCc1c[nH]c2ccccc12)Nc1cccc(Cl)c1`, the activation was 5.9%.

With `COc1ccc(C2/C=C\CN(CC(C)C)CC(=O)N2Cc2ccc(F)cc2)cc1` (stereo not drawn), the activation was -0.215%.
